Measured values as given in ChEMBL document CHEMBL3271935, “Synthesis and biological activity of some broad-spectrum N-acylphenyglycine cephalosporins” (1977).
Converted amounts (≈) assume the structure as drawn.

What was measured:
Staphylococcus aureus = test: Antibacterial activity against penicillin G resistant Staphylococcus aureus HH 127 assessed as growth inhibition by two-fold agar dilution method; assay type: functional
How it was run: (§1)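 Twofold agar dilution on Trypticase soy agar buffered to pH 6.0. MIC reported in μg/mL.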

Escherichia coli [1] = test: Antibacterial activity against Escherichia coli 12140 assessed as growth inhibition by two-fold agar dilution method; assay type: functional
How it was run: (§2)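 MIC (μg/mL) by twofold agar dilution on Trypticase soy agar buffered to pH 6.0.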

Klebsiella pneumoniae = test: Antibacterial activity against Klebsiella pneumoniae 4200 assessed as growth inhibition by two-fold agar dilution method; assay type: functional; how it was run: as §2
Salmonella paratyphi = test: Antibacterial activity against Salmonella paratyphi ATCC 12176 assessed as growth inhibition by two-fold agar dilution method; assay type: functional, Salmonella enterica subsp. enterica serovar Paratyphi A; settings: Salmonella enterica; how it was run: as §1
Klebsiella aerogenes = test: Antibacterial activity against Enterobacter aerogenes ATCC 13048 assessed as growth inhibition by two-fold agar dilution method; assay type: functional; how it was run: as §2
Morganella morganii = test: Antibacterial activity against indole positive Proteus morganii 179 assessed as growth inhibition by two-fold agar dilution method; assay type: functional; how it was run: as §2
Pseudomonas aeruginosa [2] = test: Antibacterial activity against Pseudomonas aeruginosa HH 63 assessed as growth inhibition by two-fold agar dilution method; assay type: functional; how it was run: as §2
Escherichia coli [3] = test: Antibacterial activity against Escherichia coli 12140 infected in sc dosed mouse administered at 1 to 5 hrs measured for 3 days; assay type: functional; settings: Escherichia coli, 12140, sc; read-out: PD50
How it was run: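 Mice infected intraperitoneally with about 2×10^3 organisms per mouse of E. coli 12140 culture diluted in 5% hog gastric mucin, giving uniformly lethal infection. Fourfold dilutions given subcutaneously in equally divided portions at 1 and 5 h postinfection, five groups per compound. Survivors observed 3 days. PD50 is total dose (mg/kg) protecting 50%, calculated by Litchfield–Wilcoxon method.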

Pseudomonas aeruginosa [4] = test: Antibacterial activity against Pseudomonas aeruginosa 1504 assessed as growth inhibition; assay type: functional
How it was run: (§3)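 Broth MIC by the standard microtiter technique in unbuffered Mueller-Hinton broth.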

Pseudomonas aeruginosa [5] = test: Antibacterial activity against Pseudomonas aeruginosa 1042 assessed as growth inhibition; assay type: functional; how it was run: as §3
Pseudomonas aeruginosa [6] = test: Antibacterial activity against Pseudomonas aeruginosa 219 assessed as growth inhibition; assay type: functional; how it was run: as §3
Pseudomonas aeruginosa [7] = test: Antibacterial activity against Pseudomonas aeruginosa 647 assessed as growth inhibition; assay type: functional; how it was run: as §3
Pseudomonas aeruginosa [8] = test: Antibacterial activity against Pseudomonas aeruginosa 864 assessed as growth inhibition; assay type: functional; how it was run: as §3
Pseudomonas aeruginosa [9] = test: Antibacterial activity against Pseudomonas aeruginosa 1062 assessed as growth inhibition; assay type: functional; how it was run: as §3
Pseudomonas aeruginosa [10] = test: Antibacterial activity against Pseudomonas aeruginosa 1063 assessed as growth inhibition; assay type: functional; how it was run: as §3
Pseudomonas aeruginosa [11] = test: Antibacterial activity against Pseudomonas aeruginosa 1106 assessed as growth inhibition; assay type: functional; how it was run: as §3

| SMILES | MIC (Staphylococcus aureus) | MIC (Escherichia coli [1]) | MIC (Klebsiella pneumoniae) | MIC (Salmonella paratyphi) | MIC (Klebsiella aerogenes) | MIC (Morganella morganii) | MIC (Pseudomonas aeruginosa [2]) | ED50 (Escherichia coli [3]) | MIC (Pseudomonas aeruginosa [4]) | MIC (Pseudomonas aeruginosa [5]) | MIC (Pseudomonas aeruginosa [6]) | MIC (Pseudomonas aeruginosa [7]) | MIC (Pseudomonas aeruginosa [8]) | MIC (Pseudomonas aeruginosa [9]) | MIC (Pseudomonas aeruginosa [10]) | MIC (Pseudomonas aeruginosa [11]) |
| --- | --- | --- | --- | --- | --- | --- | --- | --- | --- | --- | --- | --- | --- | --- | --- | --- |
| CC(=O)OCC1=C(C(=O)[O-])N2C(=O)[C@@H](NC(=O)C(NC(=O)CCCC(=O)[O-])c3ccccc3)[C@H]2SC1.[Na+].[Na+] (some centres undefined) | 6.3 mg/L | 50 mg/L | 25 mg/L | 25 mg/L | 100 mg/L | > 200 mg/L | > 200 mg/L | 100 mg/kg | – | – | – | – | – | – | – | – |
| CC(=O)OCC1=C(C(=O)O)N2C(=O)[C@@H](NC(=O)C(NC(=O)CSCC(=O)O)c3ccccc3)[C@H]2SC1 (some centres undefined) | 3.1 mg/L (≈ 5.77 µM) | 12.5 mg/L (≈ 23.3 µM) | 6.3 mg/L (≈ 11.7 µM) | 6.3 mg/L (≈ 11.7 µM) | 25 mg/L (≈ 46.5 µM) | 12.5 mg/L (≈ 23.3 µM) | > 200 mg/L | 64 mg/kg | – | – | – | – | – | – | – | – |
| CC(=O)OCC1=C(C(=O)[O-])N2C(=O)[C@@H](NC(=O)C(NC(=O)COCC(=O)[O-])c3ccccc3)[C@H]2SC1.[Na+].[Na+] (some centres undefined) | 3.1 mg/L | 6.3 mg/L | 3.1 mg/L | 12.5 mg/L | 12.5 mg/L | 12.5 mg/L | > 200 mg/L | 21.5 mg/kg | – | – | – | – | – | – | – | – |
| CC(=O)OCC1=C(C(=O)[O-])N2C(=O)[C@@H](NC(=O)C(NC(=O)C3CCC(C(=O)[O-])O3)c3ccccc3)[C@H]2SC1.[Na+].[Na+] (some centres undefined) | 6.3 mg/L | 12.5 mg/L | 6.3 mg/L | 12.5 mg/L | 25 mg/L | 50 mg/L | 200 mg/L | 140 mg/kg | – | – | – | – | – | – | – | – |
| Cn1nnnc1SCC1=C(C(=O)[O-])N2C(=O)[C@@H](NC(=O)C(NC(=O)CCCC(=O)[O-])c3ccccc3)[C@H]2SC1.[Na+].[Na+] (some centres undefined) | 3.1 mg/L | 12.5 mg/L | 6.3 mg/L | 6.3 mg/L | 25 mg/L | 12.5 mg/L | > 200 mg/L | 100 mg/kg | > 500 mg/L | > 500 mg/L | > 500 mg/L | > 500 mg/L | > 500 mg/L | > 500 mg/L | > 500 mg/L | > 500 mg/L |
| Cn1nnnc1SCC1=C(C(=O)[O-])N2C(=O)[C@@H](NC(=O)C(NC(=O)CSCC(=O)[O-])c3ccccc3)[C@H]2SC1.[Na+].[Na+] (some centres undefined) | 3.1 mg/L | 6.3 mg/L | 3.1 mg/L | 3.1 mg/L | 3.1 mg/L | 1.6 mg/L | > 200 mg/L | 50 mg/kg | 500 mg/L | > 500 mg/L | 500 mg/L | > 500 mg/L | > 500 mg/L | 500 mg/L | > 500 mg/L | > 500 mg/L |
| Cn1nnnc1SCC1=C(C(=O)[O-])N2C(=O)[C@@H](NC(=O)C(NC(=O)COCC(=O)[O-])c3ccccc3)[C@H]2SC1.[Na+].[Na+] (some centres undefined) | 3.1 mg/L | 1.6 mg/L | 0.8 mg/L | 1.6 mg/L | 3.1 mg/L | 0.4 mg/L | 200 mg/L | 8.7 mg/kg | 125 mg/L | 250 mg/L | 125 mg/L | 125 mg/L | 500 mg/L | 250 mg/L | 500 mg/L | 500 mg/L |
| Cn1nnnc1SCC1=C(C(=O)O)N2C(=O)[C@@H](NC(=O)C(N)c3ccccc3)[C@H]2SC1 (some centres undefined) | 3.1 mg/L (≈ 6.72 µM) | 3.1 mg/L (≈ 6.72 µM) | 1.6 mg/L (≈ 3.47 µM) | 1.6 mg/L (≈ 3.47 µM) | 1.6 mg/L (≈ 3.47 µM) | 6.3 mg/L (≈ 13.7 µM) | > 200 mg/L | 1.4 mg/kg | – | – | – | – | – | – | – | – |
| CC(=O)OCC1=C(C(=O)[O-])N2C(=O)[C@@H](NC(=O)C(NC(=O)[C@H]3C[C@H]3C(=O)[O-])c3ccccc3)[C@H]2SC1.[Na+].[Na+] (mixture of isomers) | 6.3 mg/L | 12.5 mg/L | 3.1 mg/L | 6.3 mg/L | 12.5 mg/L | 12.5 mg/L | > 200 mg/L | 25 mg/kg | – | – | – | – | – | – | – | – |
| CC(=O)OCC1=C(C(=O)[O-])N2C(=O)[C@@H](NC(=O)C(NC(=O)C3CO3)c3ccccc3)[C@H]2SC1.[Na+] (mixture of isomers) | 1.6 mg/L | 25 mg/L | 12.5 mg/L | 12.5 mg/L | 25 mg/L | 25 mg/L | > 200 mg/L | 100 mg/kg | – | – | – | – | – | – | – | – |
| Cn1nnnc1SCC1=C(C(=O)[O-])N2C(=O)[C@@H](NC(=O)C(NC(=O)[C@H]3C[C@H]3C(=O)[O-])c3ccccc3)[C@H]2SC1.[Na+].[Na+] (mixture of isomers) | 6.3 mg/L | 6.3 mg/L | 3.1 mg/L | 3.1 mg/L | 6.3 mg/L | 6.3 mg/L | 200 mg/L | 25 mg/kg | 125 mg/L | 250 mg/L | 125 mg/L | 125 mg/L | 500 mg/L | 250 mg/L | 500 mg/L | > 500 mg/L |
| Cn1nnnc1SCC1=C(C(=O)[O-])N2C(=O)[C@@H](NC(=O)[C@H](NC(=O)[C@H]3O[C@@H]3C(=O)[O-])c3ccccc3)[C@H]2SC1.[Na+].[Na+] (mixture of isomers) | 1.6 mg/L | 25 mg/L | 12.5 mg/L | 12.5 mg/L | 25 mg/L | 25 mg/L | > 200 mg/L | 150 mg/kg | – | – | – | – | – | – | – | – |
| CC(=O)OCC1=C(C(=O)[O-])N2C(=O)[C@@H](NC(=O)C(NC(=O)C3OC3C(=O)[O-])c3ccccc3)[C@H]2SC1.[Na+].[Na+] (single isomer, unassigned; diastereomer 1) | 6.3 mg/L | 1.6 mg/L | 0.8 mg/L | 1.6 mg/L | 3.1 mg/L | 3.1 mg/L | 100 mg/L | 12.5 mg/kg | – | – | – | – | – | – | – | – |
| CC(=O)OCC1=C(C(=O)[O-])N2C(=O)[C@@H](NC(=O)C(NC(=O)[C@@H]3O[C@@H]3C(=O)[O-])c3ccccc3)[C@H]2SC1.[Na+].[Na+] (single isomer, unassigned; diastereomer 2) | 12.5 mg/L | 12.5 mg/L | 6.3 mg/L | 6.3 mg/L | 25 mg/L | 200 mg/L | > 200 mg/L | 72 mg/kg | – | – | – | – | – | – | – | – |
| CC(=O)OCC1=C(C(=O)O)N2C(=O)[C@@H](NC(=O)[C@H](N)c3ccccc3)[C@H]2SC1 [CEPHALOGLYCIN] | 3.1 mg/L (≈ 7.65 µM) | 3.1 mg/L (≈ 7.65 µM) | 3.1 mg/L (≈ 7.65 µM) | 3.1 mg/L (≈ 7.65 µM) | 50 mg/L (≈ 123 µM) | > 200 mg/L | > 200 mg/L | – | – | – | – | – | – | – | – | – |
| CC(=O)OCC1=C(C(=O)O)N2C(=O)[C@@H](NC(=O)Cc3cccs3)[C@H]2SC1 [CEPHALOTHIN] | 0.2 mg/L (≈ 0.504 µM) | 3.1 mg/L (≈ 7.82 µM) | 1.6 mg/L (≈ 4.04 µM) | 0.8 mg/L (≈ 2.02 µM) | 12.5 mg/L (≈ 31.5 µM) | > 200 mg/L | > 200 mg/L | 50 mg/kg | – | – | – | – | – | – | – | – |
